pIC50: −log10 of the molar value. Active and inactive are the calls of the source. The calls are words filed in the database; no cut-off is given here.
Assays:
[1] = Glutathione reactivity in pH 7.4 deuterated phosphate buffer assessed as reaction half life at 10 mg up to 10 mins in presence of 1.5 to 2 equiv of GSH by 1H NMR analysis; type: physicochemical
[2] = system: MDA-MB-231; experiment: Antiproliferative activity against human MDA-MB-231 cells after 72 hrs by MTT assay; type: functional, cell-based
Method in brief: (§1)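 MTT proliferation assay. Cells were seeded at 1 × 10^4 per well and exposed to DMSO or compound at 0.1, 0.33, 1.0, 3.3 and 10 μM for 72 h. MTT reagent was added, and OD at 560 nm was read after 1 h at 37°C. Each concentration was tested in quadruplicate wells.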

[3] = system: MCF7; experiment: Antiproliferative activity against human MCF7 cells after 72 hrs by MTT assay; type: functional, cell-based; method in brief: as §1
[4] = Drug level in pH 7.4 deuterated phosphate buffer treated with (2R,3'S,3a'R,3a1'R,6a'R,7'S,11'S,11a'S)-7',11'-Dihydroxy-5',5',8',8'-tetramethyldecahydro-2'H-spiro[aziridine-2,15'-[6a,11a]-(epoxymethano)[3,3a1]ethanophenanthro[1,10-de][1,3]dioxin]-14'-one at 10 mg after 5 hrs in presence of 1.5 to 2 equiv of GSH by HRMS analysis
[5] = Glutathione reactivity in pH 7.4 deuterated phosphate buffer at 10 mg after 20 hrs in presence of 1.5 to 2 equiv of GSH by 1H NMR analysis
[6] = Potency index, ratio of oridonin IC50 to compound IC50 for human LX2 cells; type: functional
[7] = Antiproliferative activity against human LX2 cells by alamar blue assay; type: functional, cell-based; details: LX-2
[8] = system: Plasma; experiment: Stability in human plasma up to 5 hrs; type: ADME, cell-free
[9] = system: Plasma; experiment: Stability in rat plasma up to 5 hrs; type: ADME, cell-free
[10] = Glutathione reactivity in pH 7.4 deuterated phosphate buffer assessed as GSH adduct formation at 10 mg up to 10 mins in presence of 1.5 to 2 equiv of GSH by HRMS analysis
[11] = system: MDA-MB-231; experiment: Antitumor activity against human MDA-MB-231 cells xenografted in nude mouse assessed as tumor growth inhibition at 10 mg/kg, ip daily for 10 days; type: functional, organism-based
Method in brief: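 Orthotopic model: female nude mice, 6–8 weeks old. MDA-MB-231 cells (1.0 × 10^6 in PBS) were injected into the no. 3 mammary fat pad, and mice were randomized into 4 groups. Once tumors reached 80–100 mm3, mice received 10 or 15 mg/kg daily by intraperitoneal injection in DMSO vehicle. Tumor volume (0.5 × L × W2) and body weight were measured daily. Mean ± SEM.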

[12] = Toxicity in ip dosed ddYS mouse implanted with mouse ehrlich carcinoma cells administered once daily for 7 consecutive days measured for 40 days; type: organism-based; details: in vivo
[13] = Stability in mouse microsomes; type: ADME, Microsome
[14] = system: Plasma; experiment: Stability in mouse plasma up to 5 hrs; type: ADME, cell-free
[15] = Stability in rat microsomes; type: ADME, Microsome
[16] = Stability in human microsomes; type: ADME, Microsome
[17] = Drug level in pH 7.4 deuterated phosphate buffer treated with oridonin at 10 mg up to 10 mins in presence of 1.5 to 2 equiv of GSH by HRMS analysis
[18] = Glutathione reactivity in pH 7.4 deuterated phosphate buffer assessed as reaction half life at 10 mg up to 24 hrs in presence of 1.5 to 2 equiv of GSH by 1H NMR analysis; type: physicochemical; details: pH 7.4, 24 h
[19] = Glutathione reactivity in pH 7.4 deuterated phosphate buffer assessed as GSH adduct formation at 10 mg after 5 hrs in presence of 1.5 to 2 equiv of GSH by HRMS analysis
[20] = Drug level in pH 7.4 deuterated phosphate buffer treated with (2R,3'S,3a'R,3a1'R,6a'R,7'S,11'S,11a'S)-1-Acryloyl-7',11'-dihydroxy-5',5',8',8'-tetramethyldecahydro-2'H-spiro[aziridine-2,15'-[6a,11a](epoxymethano)[3,3a1]ethanophenanthro[1,10-de][1,3]-dioxin]-14'-one at 10 mg after 1 hr in presence of 1.5 to 2 equiv of GSH by HRMS analysis

Question: Which t1/2 ([1]; gsh, pH 7.4, 10 min) does the source give for `C=C1C(=O)[C@@]23[C@@H]4OC(C)(C)O[C@@]25OC[C@@]2([C@H]([C@@H]5O)C(C)(C)CC[C@@H]2O)[C@@H]3CC[C@@H]14` here?
Answer: Its t1/2 is < 1 min.

Question: Which Activity [2] does the source give for `C=CCNc1nc2c(s1)CC(C)(C)[C@H]1[C@H](O)[C@]3(O)OC[C@@]21[C@@H]1CC[C@@H]2[C@@H](O)[C@@]13C(=O)C21CN1C(=O)OCC1c2ccccc2-c2ccccc21` (some centres undefined) here?
Answer: Its Activity is “Active”.

Question: What about the Activity [3] of the same compound?
Answer: The Activity was “Active”.

Question: Which Drug metabolism [4] does the source give for `CC1(C)O[C@@H]2[C@H]3CC[C@H]4[C@@]56CO[C@@](O1)([C@@H](O)[C@@H]5C(C)(C)CC[C@@H]6O)[C@@]24C(=O)C3(N)CSCC(NC(=O)CC[C@H](N)C(=O)O)C(=O)NCC(=O)O` (some centres undefined) here?
Answer: The Drug metabolism was “Metabolite detected”.

Question: Which Drug metabolism [5] does the source give for `O=C(O)C1CN1` (centres undefined) here?
Answer: Its Drug metabolism is “Metabolite detected”.

Question: Which “Ratio IC50” value [6] does the source give for `C=C1C(=O)[C@]23[C@H](O)[C@H]1CC[C@H]2[C@]12C=CCC(C)(C)[C@H]1[C@H](O)[C@]3(O)OC2` here?
Answer: Its value is 10.

Question: What about the pIC50 [7] of the same compound?
Answer: Its pIC50 is 6.31.

Question: With `C=CCNc1nc2c(s1)CC(C)(C)[C@H]1[C@H](O)[C@]3(O)OC[C@@]21[C@@H]1CC[C@@H]2[C@@H](O)[C@@]13C(=O)C21CN1` (some centres undefined) as the compound, how does the Activity [2] read?
Answer: Its Activity is “Active”.

Question: What about the Activity [3] of the same compound?
Answer: The Activity was “Active”.

Question: With `C=C1C(=O)[C@]23[C@H](OC(=O)[C@H](C)N)[C@H]1CC[C@H]2[C@@]12CO[C@@]3(O)[C@@H](O)[C@@H]1C(C)(C)CC[C@@H]2O.O=C(O)C(F)(F)F` as the compound, how does the Drug metabolism ([1]; in vitro, pH 7.4, 10 min) read?
Answer: Its Drug metabolism is “Metabolite_Detected”.

Question: With `C=C1C(=O)[C@]23[C@H](O)[C@H]1CC[C@H]2[C@@]12CO[C@]3(O)[C@@H](O)[C@@H]1C(C)(C)CC[C@@H]2O` [ORIDONIN] as the compound, how does the Stability [8] read?
Answer: Its Stability is “Stable”.

Question: What about the pIC50 ([2]; MDA-MB-231, 72 h) of the same compound?
Answer: The pIC50 was 4.53.

Question: And the pIC50 ([3]; MCF7, 72 h)?
Answer: Its pIC50 is 5.17.

Question: And the Stability [9]?
Answer: The Stability was “Stable”.

Question: And the Drug metabolism [10]?
Answer: The Drug metabolism was “Metabolite detected”.

Question: What about the TGI [11] of the same compound?
Answer: The TGI was “Active”.

Question: What about the LD50 at 960 h [12] of the same compound?
Answer: The LD50 at 960 h was 37.5 mg/kg.

Question: What about the Stability [13] of the same compound?
Answer: The Stability was “Stable”.

Question: And the Stability [14]?
Answer: The Stability was “Stable”.

Question: And the Stability [15]?
Answer: Its Stability is “Stable”.

Question: What about the Stability [16] of the same compound?
Answer: The Stability was “Stable”.

Question: And the half-life ([1]; deuterated phosphate buffer with glutathione (GSH), pH 7.4)?
Answer: The half-life was < 1 min.

Question: Which Drug metabolism [17] does the source give for `CC1(C)CC[C@H](O)[C@]23CO[C@@](O)([C@@H](O)[C@H]12)[C@]12C(=O)C(CSCC(NC(=O)CC[C@H](N)C(=O)O)C(=O)NCC(=O)O)[C@H](CC[C@@H]31)[C@H]2O` (some centres undefined) here?
Answer: Its Drug metabolism is “Metabolite detected”.

Question: Which Stability [8] does the source give for `CC1(C)O[C@@H]2[C@H]3CC[C@H]4[C@@]56CO[C@@](O1)([C@@H](O)[C@@H]5C(C)(C)CC[C@@H]6O)[C@@]24C(=O)C31CN1` (some centres undefined) here?
Answer: The Stability was “Stable”.

Question: And the Stability [9]?
Answer: The Stability was “Stable”.

Question: And the Stability [13]?
Answer: Its Stability is “Stable”.

Question: What about the t1/2 [18] of the same compound?
Answer: Its t1/2 is 4 to 6 h.

Question: And the Stability [14]?
Answer: The Stability was “Stable”.

Question: And the Drug metabolism [19]?
Answer: Its Drug metabolism is “Metabolite detected”.

Question: And the Stability [15]?
Answer: Its Stability is “Stable”.

Question: What about the Stability [16] of the same compound?
Answer: The Stability was “Stable”.

Question: For `CC1(C)O[C@@H]2[C@H]3CC[C@H]4[C@@]56CO[C@@](O1)([C@@H](O)[C@@H]5C(C)(C)CC[C@@H]6O)[C@@]24C(=O)C31CN1C(=O)CCSC[C@H](NC(=O)CC[C@H](N)C(=O)O)C(=O)NCC(=O)O` (some centres undefined), which Drug metabolism [20] is on record?
Answer: The Drug metabolism was “Metabolite detected”.

Question: Which results are given for `CCC(=O)N1CC12C(=O)[C@@]13[C@@H]4OC(C)(C)O[C@@]15OC[C@@]1([C@H]([C@@H]5O)C(C)(C)CC[C@@H]1O)[C@@H]3CC[C@H]42` (some centres undefined)?
Answer: Activity [2]: inactive; Activity [3]: inactive
